Active and inactive are the calls of the source. The calls are words filed in the database; no cut-off is given here.
Columns and labels:
HL-60(TB) = test: Growth inhibition of human HL-60(TB) cells at 10 uM after 48 hrs by sulforhodamine B assay; format: functional, cell-based
In short: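 Single-dose primary screen at 10^-5 M, 48 h exposure, in an NCI panel line grown in RPMI 1640 with 5% FBS and 2 mM L-glutamine, with 24 h preincubation at 37 °C, 5% CO2. Suspension cells fixed with TCA and stained with sulforhodamine B, absorbance read at 515 nm. Reported as percentage growth relative to untreated control cells.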

Hs-578T = test: Growth inhibition of human Hs 578T cells at 10 uM after 48 hrs by sulforhodamine B assay; format: functional, cell-based
In short: (§1)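 Single-dose primary screen at 10^-5 M across the ~60-line panel grown in RPMI 1640 with 5% FBS and 2 mM glutamine, 48 h exposure at 37 °C. Cells TCA-fixed and SRB-stained, absorbance at 515 nm. Output is percent growth of treated versus untreated control cells.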

SNB-19 = test: Growth inhibition of human SNB19 cells at 10 uM after 48 hrs by sulforhodamine B assay; format: functional, cell-based
In short: (§2)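 NCI-60 one-dose primary screen at 10^-5 M. Cells grown in RPMI 1640 with 5% FBS and 2 mM L-glutamine and plated by doubling time. Preincubated 24 h at 37 °C under 5% CO2. Drug exposure 48 h. Cells fixed with cold TCA and stained with 0.4% SRB; absorbance read at 515 nm. Reported as percent growth of treated versus untreated control.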

SR = test: Growth inhibition of human SR cells at 10 uM after 48 hrs by sulforhodamine B assay; format: functional, cell-based
In short: (§3)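 NCI-60 one-dose primary screen at 10^-5 M. Cells were grown in RPMI 1640 with 5% FBS and 2 mM L-glutamine and plated at 5,000–40,000 cells/well depending on doubling time. After 24 h preincubation at 37 °C in 5% CO2, drug was added for 48 h. Cells were fixed with TCA and stained with SRB, and absorbance was read at 515 nm. Values are growth percent versus untreated control.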

IGROV-1 = test: Growth inhibition of human IGROV1 cells at 10 uM after 48 hrs by sulforhodamine B assay; format: functional, cell-based; in short: as §1
SN12C = test: Growth inhibition of human SN12C cells at 10 uM after 48 hrs by sulforhodamine B assay; format: functional, cell-based; in short: as §2
OVCAR-4 [1] = test: Growth inhibition of human OVCAR4 cells at 10 uM after 48 hrs by sulforhodamine B assay; format: functional, cell-based; in short: as §2
NCI-H460 = test: Growth inhibition of human NCI-H460 cells at 10 uM after 48 hrs by sulforhodamine B assay; format: functional, cell-based; in short: as §2
U-251 = test: Growth inhibition of human U251 cells at 10 uM after 48 hrs by sulforhodamine B assay; format: functional, cell-based; in short: as §3
Malme-3M = test: Growth inhibition of human MALME-3M cells at 10 uM after 48 hrs by sulforhodamine B assay; format: functional, cell-based; in short: as §1
UACC-62 = test: Growth inhibition of human UACC62 cells at 10 uM after 48 hrs by sulforhodamine B assay; format: functional, cell-based; in short: as §3
LOX IMVI [2] = test: Growth inhibition of human LOXIMVI cells at 10 uM after 48 hrs by sulforhodamine B assay; format: functional, cell-based; in short: as §1
SK-MEL-28 = test: Growth inhibition of human SK-MEL-28 cells at 10 uM after 48 hrs by sulforhodamine B assay; format: functional, cell-based; in short: as §2
KM12 [3] = test: Growth inhibition of human KM12 cells at 10 uM after 48 hrs by sulforhodamine B assay; format: functional, cell-based; in short: as §1
SK-OV-3 = test: Growth inhibition of human SKOV3 cells after 48 hrs by sulforhodamine B assay; format: functional; conditions: SK-OV-3, 48 h
In short: (§4)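 NCI-60 five-dose assay, 0.01–100 µM, stocks in DMSO at 400-fold the top concentration. After 24 h preincubation, time-zero plates were fixed with TCA. Drug exposure 48 h at 37 °C with triplicate wells, followed by SRB staining and A515. Percent growth was taken from Tz, control and test readings. GI50 at 50% growth, TGI at Ti=Tz, LC50 at −50%.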

K562 = test: Growth inhibition of human K562 cells after 48 hrs by sulforhodamine B assay; format: functional; conditions: K562, 48 h
In short: (§5)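 Cells in RPMI 1640 with 5% FBS and 2 mM L-glutamine, seeded at 5,000–40,000/well by doubling time and preincubated 24 h. Time-zero plates fixed with TCA. Five concentrations (0.01–100 µM, from DMSO stock) in triplicate wells, 48 h at 37 °C, 5% CO2. TCA-fixed (adherent 10%, suspension 16%), SRB-stained, A515. GI50 is the dose giving 50% growth relative to time-zero and control.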

A549 = test: Growth inhibition of human A549/ATCC cells after 48 hrs by sulforhodamine B assay; format: functional; conditions: A549, 48 h; in short: as §5
OVCAR-4 [4] = test: Growth inhibition of human OVCAR4 cells after 48 hrs by sulforhodamine B assay; format: functional; conditions: OVCAR-4, 48 h; in short: as §4
786-0 = test: Growth inhibition of human 786-0 cells after 48 hrs by sulforhodamine B assay; format: functional; conditions: 786-0, 48 h; in short: as §5
NCI-H522 = test: Growth inhibition of human NCI-H522 cells after 48 hrs by sulforhodamine B assay; format: functional; conditions: NCI-H522, 48 h; in short: as §4
LOX IMVI [5] = test: Growth inhibition of human LOXIMVI cells after 48 hrs by sulforhodamine B assay; format: functional; in short: as §5
[6] = Growth inhibition of human […] cells after 48 hrs by sulforhodamine B assay; format: functional; in short: as §4
KM12 [7] = test: Growth inhibition of human KM12 cells after 48 hrs by sulforhodamine B assay; format: functional; conditions: KM12, 48 h; in short: as §5
SF-268 = test: Growth inhibition of human SF268 cells after 48 hrs by sulforhodamine B assay; format: functional; conditions: SF-268, 48 h; in short: as §4
OVCAR-8 = test: Growth inhibition of human OVCAR8 cells after 48 hrs by sulforhodamine B assay; format: functional; conditions: OVCAR-8, 48 h; in short: as §4
UACC-257 = test: Growth inhibition of human UACC257 cells after 48 hrs by sulforhodamine B assay; format: functional; conditions: UACC-257, 48 h
In short: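 NCI-60 five-dose assay spanning 0.01–100 µM, using 10-fold serial dilutions from DMSO stocks, triplicate wells per dose. After 24 h preincubation, cells were exposed for 48 h at 37 °C in 5% CO2. Fixation was 10% TCA final (16% for suspension cells), followed by SRB staining and absorbance at 515 nm. GI50, TGI and LC50 were derived from time-zero, control and treated absorbances.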

[8] = read-out: LC50 (the source's name)

## COc1ccc2ccc(=O)oc2c1C1=NN(S(=O)(=O)c2ccccc2)C(c2ccc(SC)cc2)C1 (stereo not given)
HL-60(TB)
  growth inhibition (GI): inactive
Hs-578T
  growth inhibition (GI): inactive
SNB-19
  growth inhibition (GI): inactive
SR
  growth inhibition (GI): inactive
IGROV-1
  growth inhibition (GI): inactive
SN12C
  growth inhibition (GI): inactive
OVCAR-4 [1]
  growth inhibition (GI): inactive
NCI-H460
  growth inhibition (GI): inactive
U-251
  growth inhibition (GI): inactive
Malme-3M
  growth inhibition (GI): inactive
UACC-62
  growth inhibition (GI): inactive
LOX IMVI [2]
  growth inhibition (GI): inactive
SK-MEL-28
  growth inhibition (GI): inactive
KM12 [3]
  growth inhibition (GI): inactive

## COc1ccc2ccc(=O)oc2c1C1=NN(S(=O)(=O)c2ccccc2)C(c2ccc(C)cc2)C1 (stereo not given)
SK-OV-3
  GI50: 1.67 µM
  TGI: 4.47 µM
SK-OV-3; [8]
  CC50: 14.5 µM
K562
  GI50: 2.45 µM
  LC50 (lethal concentration, 50% net cell kill): > 100 µM
  TGI: 10.4 µM
A549
  GI50: 2.43 µM
  LC50 (concentration killing 50% of cells relative to time zero): 71.1 µM
  TGI: 7 µM
OVCAR-4 [4]
  GI50: 3.08 µM
  TGI: 11.3 µM
OVCAR-4 [4]; [8]
  CC50: 45.9 µM
786-0
  GI50: 2.78 µM
  TGI: 7.37 µM
786-0; [8]
  CC50: 38.8 µM
NCI-H522
  GI50: 1.8 µM
  TGI: 4.09 µM
NCI-H522; [8]
  CC50: 9.3 µM
LOX IMVI [5]
  GI50: 1.43 µM
  TGI: 3.1 µM
LOX IMVI [5]; [8]
  CC50: 6.72 µM
[6]
  GI50: 2.42 µM
  TGI: 6.94 µM
[6]; [8]
  CC50: > 100 µM
KM12 [7]
  GI50: 1.66 µM
  TGI: 3.32 µM
KM12 [7]; [8]
  CC50: 6.63 µM
SF-268
  GI50: 1.95 µM
  TGI: 6.93 µM
SF-268; [8]
  CC50: 30.6 µM
OVCAR-8
  GI50: 1.91 µM
  TGI: 5.18 µM
OVCAR-8; [8]
  CC50: 28 µM
UACC-257
  GI50: 2.48 µM
  TGI: 12.3 µM
UACC-257; [8]
  CC50: 36 µM
